# Legend:
# Assay type in all cases: functional
# HCT-116 [1] = experiment: Cytotoxicity against human HCT116 cells assessed as growth inhibition at 10^-6 M after 72 hrs by MTS assay relative to control; settings: HCT-116, 72 h, read-out: GI
# In short: (§1)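 Cells from ATCC; HCT-116 grown in RPMI 1640 and MRC5 in DMEM, each with 10% FCS and 1% glutamine, 37 °C, 5% CO2. Seeded at 2.5 × 10^3 cells/well, cultured 24 h, then exposed to compounds at 1 and 10 μM final for 72 h. MTS read-out, absorbance 490 nm; percent index from treated/control OD490 × 100, three experiments.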
# MRC5 [2] = experiment: Cytotoxicity against human MRC5 cells assessed as growth inhibition at 10^-5 M after 72 hrs by MTS assay relative to control; settings: MRC5, 72 h, read-out: GI; in short: as §1
# MRC5 [3] = experiment: Cytotoxicity against human MRC5 cells assessed as growth inhibition at 10^-6 M after 72 hrs by MTS assay relative to control; settings: MRC5, 72 h, read-out: GI; in short: as §1
# HCT-116 [4] = experiment: Cytotoxicity against human HCT116 cells assessed as growth inhibition at 10^-5 M after 72 hrs by MTS assay relative to control; settings: HCT-116, 72 h, read-out: GI; in short: as §1
structure (smiles),measurement,setting,value
C=C1C[C@@H](O)[C@H]2C(C)(C)CCC[C@]2(C)[C@H]1C[C@H](O)C1=CC(=O)OC1O (some centres undefined),inhibition of growth at 1 µM,HCT-116 [1],0%
same,inhibition of growth at 10 µM,MRC5 [2],0%
same,inhibition of growth at 1 µM,MRC5 [3],0%
same,inhibition of growth at 10 µM,HCT-116 [4],66%
